Results on five compounds are retold here after ChEMBL document CHEMBL1142073, “Synergistic activity of R207910 combined with pyrazinamide against murine tuberculosis” (2007).

For test [1], the system named is Mycobacterium tuberculosis. Description: Reduction of lung lesions in Mycobacterium tuberculosis H37Rv infected Swiss mouse at 25 mg/kg, po for 5 days/week after 2 months. The class given is functional, organism-based. Set-up: dose 25 mg/kg.
Test [2] has as its system Mycobacterium tuberculosis. Description: Reduction of bacterial counts in Mycobacterium tuberculosis H37Rv infected Swiss mouse lung at 25 mg/kg, po for 5 days/week after 2 months. The class given is functional. In short, it runs like this: (§1)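 Female 4-week-old Swiss mice were infected in the tail vein with about 2 10 6 CFU of H37Rv, grown in Dubos broth for 7 days at 37 C. Gavage started 2 weeks post-infection, 5 days/week, with rifampin given 1 h before other drugs. Lung homogenates were plated for CFU; some groups had both lungs cultured undiluted. Mann-Whitney U test.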

For test [3], the system named is Mycobacterium tuberculosis. Description: Reduction of bacterial counts in Mycobacterium tuberculosis H37Rv infected Swiss mouse lung at 25 mg/kg, po for 5 days/week after 1 month. The class given is functional. In short, it runs like this: as §1
The subject of test [4] is Mycobacterium tuberculosis. Description: Reduction of lung lesions in Mycobacterium tuberculosis H37Rv infected Swiss mouse at 25 mg/kg, po for 5 days/week after 1 month. The format is functional, organism-based. Set-up: dose 25 mg/kg.
Test [5] deals with Mycobacterium tuberculosis. Description: Reduction of bacterial counts in Mycobacterium tuberculosis H37Rv infected Swiss mouse lung at 100 mg/kg, po for 5 days/week after 2 months. The format is functional. In short, it runs like this:
as §1

Test [6] deals with Mycobacterium tuberculosis. Description: Reduction of bacterial counts in Mycobacterium tuberculosis H37Rv infected Swiss mouse lung at 100 mg/kg, po for 5 days/week after 1 month. The class given is functional. The essentials:
as §1

Test [7] has as its system Mycobacterium tuberculosis. Description: Reduction of lung lesions in Mycobacterium tuberculosis H37Rv infected Swiss mouse at 100 mg/kg, po for 5 days/week after 2 months. The class given is functional, organism-based. On the set-up: dose 100 mg/kg.
In test [8] the test system is Mycobacterium tuberculosis. Description: Reduction of bacterial counts in Mycobacterium tuberculosis H37Rv infected Swiss mouse lung at 150 mg/kg, po for 5 days/week after 2 months. The class given is functional. The essentials:
as §1

The test system of test [9] is Mycobacterium tuberculosis. Description: Reduction of lung lesions in Mycobacterium tuberculosis H37Rv infected Swiss mouse at 150 mg/kg, po for 5 days/week after 2 months. The format is functional, organism-based. Set-up: dose 150 mg/kg.
Test [10] deals with Mycobacterium tuberculosis. Description: Reduction of bacterial counts in Mycobacterium tuberculosis H37Rv infected Swiss mouse lung at 150 mg/kg, po for 5 days/week after 1 month. The format is functional. The essentials:
as §1

The test system of test [11] is Mycobacterium tuberculosis. Description: Reduction of bacterial counts in Mycobacterium tuberculosis H37Rv infected Swiss mouse lung at 10 mg/kg, po for 5 days/week after 2 months. The format is functional. The essentials: as §1
For test [12], the system named is Mycobacterium tuberculosis. Description: Reduction of lung lesions in Mycobacterium tuberculosis H37Rv infected Swiss mouse at 10 mg/kg, po for 5 days/week after 2 months. The class given is functional, organism-based. On the set-up: dose 10 mg/kg.
The test system of test [13] is Mycobacterium tuberculosis. Description: Reduction of bacterial counts in Mycobacterium tuberculosis H37Rv infected Swiss mouse lung at 10 mg/kg, po for 5 days/week after 1 month. The format is functional. In short, it runs like this:
as §1

Active and inactive are the calls of the source. No cut-off for these calls is given here.

Consider `COc1nc2ccc(Br)cc2cc1[C@@H](c1ccccc1)[C@@](O)(CCN(C)C)c1cccc2ccccc12` [BEDAQUILINE], for which the outcome in test [1] and in test [4] was Active. Besides, the Log10 cfu in test [2] is 2.3; in test [3], 4.1.

In the case of `NNC(=O)c1ccncc1` [ISONIAZID], the outcome in test [1] was Active. Also, the Log10 cfu in test [2] was 4.7; in [3], 4.9.

As to `COc1c(N2C[C@@H]3CCCN[C@@H]3C2)c(F)cc2c(=O)c(C(=O)O)cn(C3CC3)c12` [MOXIFLOXACIN], the values for the Log10 cfu in test [5] and in test [6] were 4.3 and 5.5, respectively. In addition, the result in test [7] was Active.

Take `NC(=O)c1cnccn1` [PYRAZINAMIDE]: the Log10 cfu is given as 6.4 in test [8] and 6.2 in test [10]. In addition, in [9], the result was inactive.

Turning to `CO[C@H]1/C=C/O[C@@]2(C)Oc3c(C)c(O)c4c(O)c(c(/C=N/N5CCN(C)CC5)c(O)c4c3C2=O)NC(=O)/C(C)=C\C=C\[C@H](C)[C@H](O)[C@@H](C)[C@@H](O)[C@@H](C)[C@H](OC(C)=O)[C@@H]1C` [RIFAMPIN], the Log10 cfu in test [11] stood at 4.1; in [13], 6. Further, the result in [12] was Active.
